Calls of active or inactive are those of the source. The calls are words filed in the database; no cut-off is given here.
Tests used:
[1] = target: T1, Mitogen-activated protein kinase kinase kinase 7 (Homo sapiens, UniProt O43318); assay: Inhibition of TAK1 (unknown origin) after 60 mins by biochemical assay
T1 sequence (O43318 whole entry): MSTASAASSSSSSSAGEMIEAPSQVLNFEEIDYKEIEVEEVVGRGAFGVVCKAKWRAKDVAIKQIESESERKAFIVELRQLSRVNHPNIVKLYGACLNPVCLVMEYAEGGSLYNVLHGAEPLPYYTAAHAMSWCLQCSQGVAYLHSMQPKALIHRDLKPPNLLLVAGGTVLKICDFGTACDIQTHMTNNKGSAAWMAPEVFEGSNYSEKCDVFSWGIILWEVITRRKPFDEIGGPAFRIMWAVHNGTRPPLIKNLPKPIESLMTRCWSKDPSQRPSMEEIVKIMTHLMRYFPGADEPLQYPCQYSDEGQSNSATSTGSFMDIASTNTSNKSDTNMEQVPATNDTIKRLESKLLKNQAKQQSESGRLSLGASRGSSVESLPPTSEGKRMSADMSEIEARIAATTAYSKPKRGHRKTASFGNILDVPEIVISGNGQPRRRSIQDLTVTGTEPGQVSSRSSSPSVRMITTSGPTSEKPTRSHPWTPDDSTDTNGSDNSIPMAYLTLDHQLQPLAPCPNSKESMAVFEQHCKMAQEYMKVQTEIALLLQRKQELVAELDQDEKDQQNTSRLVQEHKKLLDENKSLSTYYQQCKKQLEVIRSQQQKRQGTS

[2] = target: Probable ATP-dependent RNA helicase DDX17 (Homo sapiens) (UniProt Q92841); assay: Binding affinity to DDX17 in human NCI-H23 cells at 1 uM by mass spectrometry based pull down assay; assay type: cell-based
[3] = target: MOB kinase activator 1B (Homo sapiens) (UniProt Q7L9L4); assay: Binding affinity to MOB1B in human NCI-H23 cells at 1 uM by mass spectrometry based pull down assay; assay type: cell-based
MOB kinase activator 1B (Homo sapiens), sequence (Q7L9L4 whole entry): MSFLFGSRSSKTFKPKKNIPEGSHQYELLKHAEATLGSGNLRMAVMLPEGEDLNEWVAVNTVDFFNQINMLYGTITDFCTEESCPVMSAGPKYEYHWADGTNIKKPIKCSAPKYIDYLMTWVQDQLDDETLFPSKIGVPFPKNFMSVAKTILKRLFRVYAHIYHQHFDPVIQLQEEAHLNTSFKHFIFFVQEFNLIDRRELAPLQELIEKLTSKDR

[4] = target: Casein kinase II subunit beta (Homo sapiens) (UniProt P67870); assay: Binding affinity to CSNK2B in human NCI-H23 cells at 1 uM by mass spectrometry based pull down assay; assay type: cell-based
Casein kinase II subunit beta (Homo sapiens), sequence (P67870 whole entry): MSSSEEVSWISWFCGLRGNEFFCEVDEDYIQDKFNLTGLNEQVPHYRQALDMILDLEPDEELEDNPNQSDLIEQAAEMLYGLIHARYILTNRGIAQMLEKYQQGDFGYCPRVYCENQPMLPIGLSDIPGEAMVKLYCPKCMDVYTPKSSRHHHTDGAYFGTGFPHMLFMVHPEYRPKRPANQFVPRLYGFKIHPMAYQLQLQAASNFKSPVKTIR

[5] = target: Acyl-coenzyme A thioesterase 9, mitochondrial (Homo sapiens) (UniProt Q9Y305); assay: Binding affinity to ACOT9 in human NCI-H23 cells at 1 uM by mass spectrometry based pull down assay; assay type: cell-based
Acyl-coenzyme A thioesterase 9, mitochondrial (Homo sapiens), sequence (Q9Y305 whole entry): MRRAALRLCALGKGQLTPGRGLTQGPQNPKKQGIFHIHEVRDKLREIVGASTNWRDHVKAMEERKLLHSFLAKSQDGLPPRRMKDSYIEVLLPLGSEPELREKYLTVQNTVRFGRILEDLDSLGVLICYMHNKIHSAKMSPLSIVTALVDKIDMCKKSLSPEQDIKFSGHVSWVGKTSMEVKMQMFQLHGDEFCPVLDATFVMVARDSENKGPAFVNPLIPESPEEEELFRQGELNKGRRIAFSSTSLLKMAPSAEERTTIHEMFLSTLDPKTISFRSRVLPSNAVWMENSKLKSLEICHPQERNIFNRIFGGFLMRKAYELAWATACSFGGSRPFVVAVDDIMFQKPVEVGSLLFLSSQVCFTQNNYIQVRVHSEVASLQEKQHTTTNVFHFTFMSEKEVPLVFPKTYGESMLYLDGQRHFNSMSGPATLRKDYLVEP
Summary of the method: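 NCI-H23 or NCI-H358 cells were grown and lysed. Lysates were incubated overnight at 4 °C with 1 μM biotinylated covalent probe or DMSO, then pulled down on streptavidin beads. Proteins were run on polyacrylamide gels and stained with Coomassie. Bands were excised, digested and identified by mass spectrometry.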

[6] = target: Monofunctional C1-tetrahydrofolate synthase, mitochondrial (Homo sapiens) (UniProt Q6UB35); assay: Binding affinity to MTHFD1L in human NCI-H23 cells at 1 uM by mass spectrometry based pull down assay; assay type: cell-based
Monofunctional C1-tetrahydrofolate synthase, mitochondrial (Homo sapiens), sequence (Q6UB35 whole entry): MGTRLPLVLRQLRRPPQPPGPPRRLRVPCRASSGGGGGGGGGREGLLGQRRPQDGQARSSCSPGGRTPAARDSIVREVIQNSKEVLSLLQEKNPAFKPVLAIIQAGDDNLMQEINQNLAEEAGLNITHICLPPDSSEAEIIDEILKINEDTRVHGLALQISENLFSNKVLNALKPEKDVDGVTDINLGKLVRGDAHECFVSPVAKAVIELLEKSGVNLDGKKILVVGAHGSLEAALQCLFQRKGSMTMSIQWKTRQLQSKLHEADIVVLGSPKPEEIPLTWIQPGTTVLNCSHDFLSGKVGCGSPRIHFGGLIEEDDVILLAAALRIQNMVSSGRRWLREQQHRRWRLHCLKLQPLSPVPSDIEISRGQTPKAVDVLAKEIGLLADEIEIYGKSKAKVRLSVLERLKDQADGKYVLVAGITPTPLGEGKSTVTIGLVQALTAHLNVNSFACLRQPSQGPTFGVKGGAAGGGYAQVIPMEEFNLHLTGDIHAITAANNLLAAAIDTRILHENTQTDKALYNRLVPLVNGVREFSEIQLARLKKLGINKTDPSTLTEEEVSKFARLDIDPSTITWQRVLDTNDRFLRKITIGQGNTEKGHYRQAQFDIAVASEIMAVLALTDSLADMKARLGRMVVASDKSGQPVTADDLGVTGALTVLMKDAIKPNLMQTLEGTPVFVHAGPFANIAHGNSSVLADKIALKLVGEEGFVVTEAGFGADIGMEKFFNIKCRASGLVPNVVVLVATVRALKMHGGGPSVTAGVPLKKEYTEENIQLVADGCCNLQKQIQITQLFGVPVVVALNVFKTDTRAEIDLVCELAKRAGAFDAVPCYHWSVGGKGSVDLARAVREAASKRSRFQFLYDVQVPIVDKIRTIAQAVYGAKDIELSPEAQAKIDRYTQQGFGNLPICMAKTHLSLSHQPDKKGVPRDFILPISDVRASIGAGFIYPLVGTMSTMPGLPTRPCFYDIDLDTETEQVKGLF

Beclin-1 (Homo sapiens) = Beclin-1 (Homo sapiens) (UniProt Q14457); assay: Binding affinity to BECN1 in human NCI-H23 cells at 1 uM by mass spectrometry based pull down assay; assay type: cell-based
Beclin-1 (Homo sapiens), sequence (Q14457 whole entry): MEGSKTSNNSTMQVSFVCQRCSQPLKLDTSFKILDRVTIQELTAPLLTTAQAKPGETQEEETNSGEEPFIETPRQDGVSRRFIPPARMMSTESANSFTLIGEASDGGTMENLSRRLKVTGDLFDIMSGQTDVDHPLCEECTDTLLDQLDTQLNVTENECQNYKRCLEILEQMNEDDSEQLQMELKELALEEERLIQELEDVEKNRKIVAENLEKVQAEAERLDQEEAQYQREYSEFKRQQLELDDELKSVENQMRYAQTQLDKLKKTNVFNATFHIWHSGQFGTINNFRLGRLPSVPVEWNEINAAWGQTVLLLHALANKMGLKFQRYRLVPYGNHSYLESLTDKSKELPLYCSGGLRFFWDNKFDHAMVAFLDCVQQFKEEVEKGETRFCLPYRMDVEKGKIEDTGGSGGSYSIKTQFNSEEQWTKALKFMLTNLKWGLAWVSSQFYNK

[7] = target: Thioredoxin reductase 1, cytoplasmic (Homo sapiens) (UniProt Q16881); assay: Binding affinity to TXNRD1 in human NCI-H358 cells at 1 uM by mass spectrometry based pull down assay; assay type: cell-based
Thioredoxin reductase 1, cytoplasmic (Homo sapiens), sequence (Q16881 whole entry): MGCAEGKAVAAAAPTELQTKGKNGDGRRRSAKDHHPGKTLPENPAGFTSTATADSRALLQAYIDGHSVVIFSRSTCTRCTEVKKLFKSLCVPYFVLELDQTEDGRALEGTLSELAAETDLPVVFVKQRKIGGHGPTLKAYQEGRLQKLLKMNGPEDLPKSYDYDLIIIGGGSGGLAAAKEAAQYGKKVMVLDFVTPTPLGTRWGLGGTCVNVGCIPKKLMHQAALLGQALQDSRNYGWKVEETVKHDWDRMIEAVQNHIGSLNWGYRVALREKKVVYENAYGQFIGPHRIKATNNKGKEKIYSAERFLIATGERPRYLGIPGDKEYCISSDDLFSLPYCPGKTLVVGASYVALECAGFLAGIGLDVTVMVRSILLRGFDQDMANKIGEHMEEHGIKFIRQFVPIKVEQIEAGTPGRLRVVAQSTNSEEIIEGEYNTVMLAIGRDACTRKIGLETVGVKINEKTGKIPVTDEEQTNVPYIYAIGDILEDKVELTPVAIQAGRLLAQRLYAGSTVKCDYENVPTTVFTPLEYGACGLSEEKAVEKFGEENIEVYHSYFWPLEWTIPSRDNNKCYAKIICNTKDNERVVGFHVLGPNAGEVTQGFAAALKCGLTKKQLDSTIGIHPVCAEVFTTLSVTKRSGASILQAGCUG

[8] = target: Kelch-like ECH-associated protein 1 (Homo sapiens) (UniProt Q14145); assay: Binding affinity to KEAP1 in human NCI-H358 cells at 1 uM by mass spectrometry based pull down assay; assay type: cell-based
Kelch-like ECH-associated protein 1 (Homo sapiens), sequence (Q14145 whole entry): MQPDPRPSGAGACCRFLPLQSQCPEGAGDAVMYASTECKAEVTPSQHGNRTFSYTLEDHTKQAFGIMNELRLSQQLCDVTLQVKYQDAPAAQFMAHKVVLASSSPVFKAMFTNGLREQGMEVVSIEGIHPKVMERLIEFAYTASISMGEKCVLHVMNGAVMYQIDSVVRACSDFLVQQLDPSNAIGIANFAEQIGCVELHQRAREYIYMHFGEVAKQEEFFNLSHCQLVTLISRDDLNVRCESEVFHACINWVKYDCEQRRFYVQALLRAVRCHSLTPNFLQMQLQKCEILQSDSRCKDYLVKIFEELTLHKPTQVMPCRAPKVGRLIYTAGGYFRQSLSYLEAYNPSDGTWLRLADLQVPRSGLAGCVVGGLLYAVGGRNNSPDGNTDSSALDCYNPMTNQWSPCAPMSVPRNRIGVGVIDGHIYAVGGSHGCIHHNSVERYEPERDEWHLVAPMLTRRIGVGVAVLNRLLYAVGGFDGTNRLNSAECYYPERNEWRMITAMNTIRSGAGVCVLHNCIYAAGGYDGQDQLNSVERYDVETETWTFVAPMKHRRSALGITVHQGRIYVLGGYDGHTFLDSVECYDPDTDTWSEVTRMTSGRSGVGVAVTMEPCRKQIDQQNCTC

[9] = target: Deoxyuridine 5'-triphosphate nucleotidohydrolase, mitochondrial (Homo sapiens) (UniProt P33316); assay: Binding affinity to DUT in human NCI-H358 cells at 1 uM by mass spectrometry based pull down assay; assay type: cell-based
Deoxyuridine 5'-triphosphate nucleotidohydrolase, mitochondrial (Homo sapiens), sequence (P33316 whole entry): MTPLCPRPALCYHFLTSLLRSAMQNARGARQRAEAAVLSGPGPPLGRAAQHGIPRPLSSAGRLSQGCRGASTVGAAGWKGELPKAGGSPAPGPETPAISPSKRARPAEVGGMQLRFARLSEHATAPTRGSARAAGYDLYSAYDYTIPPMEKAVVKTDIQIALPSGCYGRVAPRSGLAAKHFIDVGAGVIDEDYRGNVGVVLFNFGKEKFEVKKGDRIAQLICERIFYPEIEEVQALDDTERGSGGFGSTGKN

[10] = target: Lysophosphatidylcholine acyltransferase 1 (Homo sapiens) (UniProt Q8NF37); assay: Binding affinity to LPCAT1 in human NCI-H358 cells at 1 uM by mass spectrometry based pull down assay; assay type: cell-based
[11] = target: T2, Serine/threonine-protein kinase Chk1 (Homo sapiens) (UniProt O14757); assay: Binding affinity to CHEK1 in human NCI-H358 cells at 1 uM by mass spectrometry based pull down assay; assay type: cell-based
T2 sequence (whole entry): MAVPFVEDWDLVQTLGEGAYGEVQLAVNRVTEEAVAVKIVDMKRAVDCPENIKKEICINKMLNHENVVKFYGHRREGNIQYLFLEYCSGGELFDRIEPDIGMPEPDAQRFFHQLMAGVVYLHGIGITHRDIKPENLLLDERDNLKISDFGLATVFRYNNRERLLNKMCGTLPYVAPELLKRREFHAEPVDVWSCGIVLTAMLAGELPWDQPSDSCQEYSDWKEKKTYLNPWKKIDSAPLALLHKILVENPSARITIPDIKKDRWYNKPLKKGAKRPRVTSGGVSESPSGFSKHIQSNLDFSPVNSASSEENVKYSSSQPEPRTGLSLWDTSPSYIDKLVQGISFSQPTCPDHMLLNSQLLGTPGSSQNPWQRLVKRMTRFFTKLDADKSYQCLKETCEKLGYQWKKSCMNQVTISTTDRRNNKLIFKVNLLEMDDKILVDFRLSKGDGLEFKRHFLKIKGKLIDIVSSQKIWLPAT

[12] = target: ATP synthase F(1) complex subunit gamma, mitochondrial (Homo sapiens) (UniProt P36542); assay: Binding affinity to ATP5C1 in human NCI-H358 cells at 1 uM by mass spectrometry based pull down assay; assay type: cell-based
ATP synthase F(1) complex subunit gamma, mitochondrial (Homo sapiens), sequence (P36542 whole entry, one chain of several): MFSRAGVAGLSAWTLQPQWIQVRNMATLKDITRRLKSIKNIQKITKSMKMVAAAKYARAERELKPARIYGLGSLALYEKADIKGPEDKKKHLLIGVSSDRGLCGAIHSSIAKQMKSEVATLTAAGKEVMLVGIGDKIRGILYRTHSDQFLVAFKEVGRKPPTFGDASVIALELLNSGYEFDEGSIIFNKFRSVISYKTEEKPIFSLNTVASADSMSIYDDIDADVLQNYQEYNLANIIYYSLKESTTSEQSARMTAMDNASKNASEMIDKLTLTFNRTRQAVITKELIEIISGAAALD

[13] = target: Leucine-rich repeat flightless-interacting protein 1 (Homo sapiens) (UniProt Q32MZ4); assay: Binding affinity to LRRFIP1 in human NCI-H358 cells at 1 uM by mass spectrometry based pull down assay; assay type: cell-based
[14] = target: 6-phosphogluconate dehydrogenase, decarboxylating (Homo sapiens) (UniProt P52209); assay: Binding affinity to PGD in human NCI-H358 cells at 1 uM by mass spectrometry based pull down assay
6-phosphogluconate dehydrogenase, decarboxylating (Homo sapiens), sequence (P52209 whole entry, looked up): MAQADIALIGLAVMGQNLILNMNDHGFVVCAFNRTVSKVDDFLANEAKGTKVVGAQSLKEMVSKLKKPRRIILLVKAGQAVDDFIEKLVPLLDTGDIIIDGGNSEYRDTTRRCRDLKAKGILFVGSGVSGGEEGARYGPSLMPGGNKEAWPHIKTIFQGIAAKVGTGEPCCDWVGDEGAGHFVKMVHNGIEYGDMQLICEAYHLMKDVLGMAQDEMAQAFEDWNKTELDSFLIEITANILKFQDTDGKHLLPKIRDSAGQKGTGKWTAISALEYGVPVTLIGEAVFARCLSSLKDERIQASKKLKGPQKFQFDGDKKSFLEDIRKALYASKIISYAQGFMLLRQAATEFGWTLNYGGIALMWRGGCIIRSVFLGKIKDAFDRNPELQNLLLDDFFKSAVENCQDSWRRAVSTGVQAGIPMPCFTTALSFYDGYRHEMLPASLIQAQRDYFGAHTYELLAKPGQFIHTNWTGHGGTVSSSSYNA

[15] = target: Mitogen-activated protein kinase 12 (Homo sapiens) (UniProt P53778); assay: Inhibition of p38g in human SKCO1 cells at 1 uM after 4 hrs using biotin labeled DLKPGNLAVNEDCELK probe by mass-spectrometric analysis relative to control; assay type: cell-based
Mitogen-activated protein kinase 12 (Homo sapiens), sequence (P53778 whole entry): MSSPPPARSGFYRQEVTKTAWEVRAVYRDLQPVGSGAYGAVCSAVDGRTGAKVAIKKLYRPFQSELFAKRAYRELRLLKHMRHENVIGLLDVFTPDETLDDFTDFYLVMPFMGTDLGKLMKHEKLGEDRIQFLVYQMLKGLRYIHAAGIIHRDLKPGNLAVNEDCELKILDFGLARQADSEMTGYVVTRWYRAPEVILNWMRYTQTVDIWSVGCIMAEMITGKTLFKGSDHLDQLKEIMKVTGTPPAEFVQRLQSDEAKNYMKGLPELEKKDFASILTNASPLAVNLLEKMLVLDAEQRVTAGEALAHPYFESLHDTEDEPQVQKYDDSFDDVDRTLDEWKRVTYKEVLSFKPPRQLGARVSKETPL

Row | SMILES | IC50 [1] [nM] | Activity [2] | Activity [3] | Activity [4] | Activity [5] | Activity [6] | Activity (Beclin-1 (Homo sapiens)) | Activity [7] | Activity [8] | Activity [9] | Activity [10] | Activity [11] | Activity [12] | Activity [13] | Activity [14] | inhibition [15] [%]
1 | C=CC(=O)Nc1ccccc1Nc1nc(Nc2ccc(N3CCN(CCOCCOCCOCCNC(=O)CCCC[C@@H]4SC[C@@H]5NC(=O)N[C@@H]54)CC3)cc2)ncc1Cl | 33 | Active | Active | Active | Active | Active | Active | Active | Active | Active | Active | Active | Active | Active | Active | 
2 | C=CC(=O)Nc1ccccc1Nc1nc(Nc2ccc(N3CCN(C)CC3)cc2)ncc1Cl |  |  |  |  |  |  |  |  |  |  |  |  |  |  |  | -8.5

— ChEMBL document CHEMBL4118021, “Studies of TAK1-centered polypharmacology with novel covalent TAK1 inhibitors” (Bioorg Med Chem, 2017)
